Assay results pooled from the literature.
Lines come from different studies, so protocols differ.
Target: B2 bradykinin receptor (BDKRB2, Homo sapiens, UniProt P30411)
Sequence (P30411 1-391, as in one of the studies): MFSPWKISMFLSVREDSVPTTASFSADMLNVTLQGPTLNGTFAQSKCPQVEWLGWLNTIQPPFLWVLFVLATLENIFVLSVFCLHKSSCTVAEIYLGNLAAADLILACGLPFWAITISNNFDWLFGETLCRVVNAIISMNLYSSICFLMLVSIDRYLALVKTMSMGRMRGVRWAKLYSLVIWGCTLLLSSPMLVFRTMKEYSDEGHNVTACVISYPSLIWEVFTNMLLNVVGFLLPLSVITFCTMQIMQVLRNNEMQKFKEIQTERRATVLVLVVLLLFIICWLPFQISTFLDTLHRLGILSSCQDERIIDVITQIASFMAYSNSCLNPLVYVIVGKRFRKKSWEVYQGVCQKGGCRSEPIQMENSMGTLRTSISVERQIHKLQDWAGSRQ

For `C[C@H](C(=O)N[C@H]1COc2ccccc2[C@@H]1S(C)(=O)=O)c1ccc(F)cc1`, the inhibition was 8% (cell-free assay; 10 µM).
With `CC(C)N1CCC[C@H]1CNC(=O)c1cn(C2CCCC2)c(=O)c2c1c1ccccc1n2C` the inhibition was 11% (ligand displacement, radioligand; 10 µM).
With `COc1ccc(S(=O)(=O)N2CCCCC2)cc1C` the inhibition was under 30% (ligand displacement, radioligand; 10 µM).
`COCc1c(-c2cc3cc(C)cc(OC)c3s2)c2c(N)ncnn2c1CN1CCNC(=O)C1` has an inhibition of 3% (ligand displacement, radioligand; 10 µM).
The inhibition of `O=C(Nc1cccnn1)N1CCN([C@@H]2CCOc3cc(C(F)(F)F)ccc32)CC1` is reported as 10% (cell-free assay; 20 µM).
For `CN(CCN1CCC(OC(=O)Nc2ccccc2-c2ccccc2)CC1)C(=O)c1ccc(CN2CCC(C(N)=O)CC2)cc1`, the inhibition was -6% (ligand displacement, radioligand; 1 µM).
The inhibition of `c1ccc(C(NCCNC(c2ccccc2)c2ccccc2)c2ccccc2)cc1` is reported as 17% (cell-free assay; 10 µM).
With `CCN(CC)CCCC[C@H](NC(=O)[C@H](CC(C)C)NC(=O)[C@H](C)NC(=O)[C@H](Cc1ccccc1)NC(=O)c1ccc(C(C)(C)C)cc1)C(=O)N[C@@H](CO)C(=O)OC` the inhibition was -7% (ligand displacement, radioligand; 10 µM).
